Assay results reported in ChEMBL document CHEMBL2203243, “Synthesis and biological evaluation of novel benzimidazole derivatives and their binding behavior with bovine serum albumin” (Eur J Med Chem, 2012).
In brackets after ≈: the same amount, converted by molar mass.

Columns and labels:
[1] = system: Pseudomonas aeruginosa; experiment: Antimicrobial activity against Pseudomonas aeruginosa by microbroth dilution method; assay type: functional
Summary of the method: (§1)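 Two-fold serial broth microdilution in 96-well microtest plates, run against four Gram-positive strains, five Gram-negative strains and two fungi.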

[2] = system: Bacillus; experiment: Antimicrobial activity against Bacillus proteus by microbroth dilution method; assay type: functional; summary of the method: as §1
[3] = system: Bacillus subtilis; experiment: Antimicrobial activity against Bacillus subtilis by microbroth dilution method; assay type: functional; summary of the method: as §1
[4] = Antimicrobial activity against Eberthella typhosa by microbroth dilution method; assay type: functional; summary of the method: as §1
[5] = system: Candida; experiment: Antimicrobial activity against Candida mycoderma by microbroth dilution method; assay type: functional; summary of the method: as §1
[6] = system: Micrococcus luteus; experiment: Antimicrobial activity against Micrococcus luteus ATCC 4698 by microbroth dilution method; assay type: functional; summary of the method: as §1
[7] = system: Staphylococcus aureus; experiment: Antimicrobial activity against methicillin-resistant Staphylococcus aureus N315 by microbroth dilution method; assay type: functional
[8] = system: Staphylococcus aureus; experiment: Antimicrobial activity against Staphylococcus aureus ATCC 25923 by microbroth dilution method; assay type: functional; summary of the method: as §1
[9] = system: Escherichia coli; experiment: Antimicrobial activity against Escherichia coli DH52 by microbroth dilution method; assay type: functional; summary of the method: as §1
[10] = system: Candida albicans; experiment: Antimicrobial activity against Candida albicans by microbroth dilution method; assay type: functional; summary of the method: as §1
[11] = system: Shigella dysenteriae; experiment: Antimicrobial activity against Shigella dysenteriae by microbroth dilution method; assay type: functional
[12] = Lipophilicity, log P of the compound by UV-Vis spectrophotometric method based saturation shake flask assay; assay type: physicochemical; settings: octanol/water
Summary of the method: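 Log P measured by the traditional saturation shake-flask partition, with compound quantified by UV-vis spectrophotometry.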

[13] = system: Pseudomonas aeruginosa; experiment: Potency index, ratio of MIC of chloromycin to MIC of compound against Pseudomonas aeruginosa by microbroth dilution method; assay type: functional
[14] = biological target: Albumin (Bos taurus, UniProt P02769); experiment: Binding affinity to BSA at pH 7.4 by UV-vis absorption spectroscopic method; assay type: ADME; settings: cattle, isolated protein
[15] = system: Escherichia coli; experiment: Potency index, ratio of MIC of chloromycin to MIC of compound against Escherichia coli DH52 by microbroth dilution method; assay type: functional
[16] = system: Staphylococcus aureus; experiment: Potency index, ratio of MIC of chloromycin to MIC of compound against methicillin-resistant Staphylococcus aureus N315 by microbroth dilution method; assay type: functional
[17] = system: Candida; experiment: Potency index, ratio of MIC of fluconazole to MIC of compound against Candida mycoderma by microbroth dilution method; assay type: functional

Sequence of Albumin (P02769 whole entry): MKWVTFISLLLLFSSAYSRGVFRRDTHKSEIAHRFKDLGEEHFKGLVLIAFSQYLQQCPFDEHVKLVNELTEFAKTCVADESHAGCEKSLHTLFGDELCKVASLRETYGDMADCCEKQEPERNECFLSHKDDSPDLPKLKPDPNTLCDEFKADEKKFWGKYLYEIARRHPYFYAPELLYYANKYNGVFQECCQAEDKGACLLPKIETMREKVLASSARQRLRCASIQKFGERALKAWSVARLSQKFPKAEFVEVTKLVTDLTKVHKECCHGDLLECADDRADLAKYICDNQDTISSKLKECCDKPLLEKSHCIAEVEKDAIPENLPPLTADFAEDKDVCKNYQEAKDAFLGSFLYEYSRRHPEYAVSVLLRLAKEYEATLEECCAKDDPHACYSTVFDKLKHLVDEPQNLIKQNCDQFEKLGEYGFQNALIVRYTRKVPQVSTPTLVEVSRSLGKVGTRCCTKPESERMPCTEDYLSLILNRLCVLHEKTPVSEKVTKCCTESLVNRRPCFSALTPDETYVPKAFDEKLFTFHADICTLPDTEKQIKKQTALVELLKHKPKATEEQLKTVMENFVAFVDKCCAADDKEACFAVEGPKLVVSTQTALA

Structure (SMILES)	MIC [1] [µg/mL]	MIC [2] [µg/mL]	MIC [3] [µg/mL]	MIC [4] [µg/mL]	MIC [5] [µg/mL]	MIC [6] [µg/mL]	MIC [7] [µg/mL]	MIC [8] [µg/mL]	MIC [9] [µg/mL]	MIC [10] [µg/mL]	MIC [11] [µg/mL]	logP [12]	logP ([12]; read-out: logP)	Ratio [13]	Activity [14]	Ratio [15]	Ratio [16]	Ratio [17]
Cc1c(C(=O)NNCc2nc3ccccc3n2Cc2ccc(F)cc2)sc(C(=O)NNCc2nc3ccccc3n2Cc2ccc(F)cc2)c1C.Cl	64	128	16	256	8	64	32	256	16	64	8	–	–	–	–	–	–	–
Cc1c(C(=O)NN)sc(C(=O)NN)c1C	> 512	> 512	> 512	512 (≈ 2240 µM)	512 (≈ 2240 µM)	512 (≈ 2240 µM)	> 512	> 512	512 (≈ 2240 µM)	512 (≈ 2240 µM)	512 (≈ 2240 µM)	-1.41	–	–	–	–	–	–
Cc1c(C(=O)NNCc2nc3ccccc3[nH]2)sc(C(=O)NNCc2nc3ccccc3[nH]2)c1C	> 512	256 (≈ 524 µM)	128 (≈ 262 µM)	512 (≈ 1050 µM)	256 (≈ 524 µM)	256 (≈ 524 µM)	> 512	> 512	512 (≈ 1050 µM)	> 512	512 (≈ 1050 µM)	–	1.25	–	–	–	–	–
Cc1c(C(=O)NN)sc(C(=O)NNCc2nc3ccccc3[nH]2)c1C	256 (≈ 714 µM)	128 (≈ 357 µM)	64 (≈ 179 µM)	64 (≈ 179 µM)	128 (≈ 357 µM)	128 (≈ 357 µM)	256 (≈ 714 µM)	256 (≈ 714 µM)	512 (≈ 1430 µM)	256 (≈ 714 µM)	512 (≈ 1430 µM)	–	0.84	–	–	–	–	–
CCCn1c(CNNC(=O)c2sc(C(=O)NNCc3nc4ccccc4n3CCC)c(C)c2C)nc2ccccc21	128 (≈ 223 µM)	256 (≈ 447 µM)	256 (≈ 447 µM)	256 (≈ 447 µM)	256 (≈ 447 µM)	256 (≈ 447 µM)	32 (≈ 55.9 µM)	512 (≈ 894 µM)	256 (≈ 447 µM)	512 (≈ 894 µM)	256 (≈ 447 µM)	–	3.7	–	–	–	–	–
CCCCCCn1c(CNNC(=O)c2sc(C(=O)NNCc3nc4ccccc4n3CCCCCC)c(C)c2C)nc2ccccc21	32 (≈ 48.7 µM)	64 (≈ 97.4 µM)	32 (≈ 48.7 µM)	64 (≈ 97.4 µM)	32 (≈ 48.7 µM)	64 (≈ 97.4 µM)	4 (≈ 6.09 µM)	32 (≈ 48.7 µM)	8 (≈ 12.2 µM)	32 (≈ 48.7 µM)	64 (≈ 97.4 µM)	–	6.62	–	–	–	–	–
CCCCCCCCn1c(CNNC(=O)c2sc(C(=O)NNCc3nc4ccccc4n3CCCCCCCC)c(C)c2C)nc2ccccc21	16 (≈ 22.4 µM)	> 512	32 (≈ 44.9 µM)	64 (≈ 89.8 µM)	4 (≈ 5.61 µM)	16 (≈ 22.4 µM)	8 (≈ 11.2 µM)	32 (≈ 44.9 µM)	32 (≈ 44.9 µM)	16 (≈ 22.4 µM)	16 (≈ 22.4 µM)	–	8.19	–	–	–	–	–
CCCCCCCCCCn1c(CNNC(=O)c2sc(C(=O)NNCc3nc4ccccc4n3CCCCCCCCCC)c(C)c2C)nc2ccccc21	4 (≈ 5.2 µM)	8 (≈ 10.4 µM)	4 (≈ 5.2 µM)	4 (≈ 5.2 µM)	2 (≈ 2.6 µM)	16 (≈ 20.8 µM)	2 (≈ 2.6 µM)	2 (≈ 2.6 µM)	4 (≈ 5.2 µM)	4 (≈ 5.2 µM)	8 (≈ 10.4 µM)	ND(Insoluble)	–	8	Active	8	8	2
O=C(N[C@H](CO)[C@H](O)c1ccc([N+](=O)[O-])cc1)C(Cl)Cl [CHLORAMPHENICOL]	32 (≈ 99 µM)	32 (≈ 99 µM)	32 (≈ 99 µM)	32 (≈ 99 µM)	–	8 (≈ 24.8 µM)	16 (≈ 49.5 µM)	16 (≈ 49.5 µM)	32 (≈ 99 µM)	–	32 (≈ 99 µM)	–	–	–	–	–	–	–
OC(Cn1cncn1)(Cn1cncn1)c1ccc(F)cc1F [FLUCONAZOLE]	–	–	–	–	4 (≈ 13.1 µM)	–	–	–	–	1 (≈ 3.27 µM)	–	–	–	–	–	–	–	–
CCn1cc(C(=O)O)c(=O)c2cc(F)c(N3CCNCC3)cc21 [NORFLOXACIN]	16 (≈ 50.1 µM)	8 (≈ 25.1 µM)	1 (≈ 3.13 µM)	4 (≈ 12.5 µM)	–	2 (≈ 6.26 µM)	8 (≈ 25.1 µM)	0.5 (≈ 1.57 µM)	16 (≈ 50.1 µM)	–	4 (≈ 12.5 µM)	–	–	–	–	–	–	–
